# pEC50, pIC50: −log10 of the molar value.
# Target: T1, Growth hormone secretagogue receptor type 1 (Homo sapiens, UniProt Q92847)
# Experiment: Displacement of human [125I]-ghrelin from GHS-R1a (unknown origin) expressed in HEK293 cell membranes after 1 hr by radioligand binding assay
# Details: read-out: IC50
# T1 sequence (Q92847 whole entry): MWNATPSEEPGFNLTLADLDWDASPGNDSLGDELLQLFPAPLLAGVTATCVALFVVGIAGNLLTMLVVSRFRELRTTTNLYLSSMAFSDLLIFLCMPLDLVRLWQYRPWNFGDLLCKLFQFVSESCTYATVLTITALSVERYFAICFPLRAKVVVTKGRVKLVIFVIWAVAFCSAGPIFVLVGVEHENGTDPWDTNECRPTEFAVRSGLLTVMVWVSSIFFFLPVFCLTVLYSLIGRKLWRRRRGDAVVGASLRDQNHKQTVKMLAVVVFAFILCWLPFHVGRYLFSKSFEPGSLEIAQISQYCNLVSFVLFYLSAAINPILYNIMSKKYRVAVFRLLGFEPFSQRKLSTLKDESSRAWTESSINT
row,SMILES,pIC50
1,Cc1ccc2[nH]c(C(=O)N[C@H]3Cc4ccccc4[C@@H]3NC(=O)c3cnccc3N)cc2c1,7.46
2,COCCNCCC(=O)N[C@H]1c2ccccc2C[C@@H]1NC(=O)c1cc2ccccc2n1C,6.37
3,CN1CCC[C@@H](C(=O)N[C@H]2c3ccccc3C[C@@H]2NC(=O)c2ccc3c(ccn3C)c2)C1,6.28
4,CN1CCO[C@@H](C(=O)N[C@H]2c3ccccc3C[C@@H]2NC(=O)c2ccc3c(ccn3C)c2)C1,< 5.54
5,Cc1ccc2[nH]c(C(=O)N[C@H]3Cc4ccccc4[C@@H]3NC(=O)CCN(C)C)cc2c1,7.80
6,CN1CCCCC(C(=O)N[C@H]2c3ccccc3C[C@@H]2NC(=O)c2ccc3c(ccn3C)c2)C1 (stereo in doubt; 28),6.72
7,Cc1ccc2[nH]c(C(=O)N[C@H]3Cc4ccccc4[C@@H]3C(=O)N(C)CCN(C)C)cc2c1,7.85
8,CN1CCC[C@H](C(=O)N[C@H]2c3ccccc3C[C@@H]2NC(=O)c2ccc3c(ccn3C)c2)C1,6.25
9,CN(C)CCC(=O)N[C@H]1c2ccccc2C[C@@H]1NC(=O)c1cc2cc(F)c(F)cc2[nH]1,7.01
10,CN1CCO[C@H](C(=O)N[C@H]2c3ccccc3C[C@@H]2NC(=O)c2ccc3c(ccn3C)c2)C1,6.62
11,Cn1ccc2c(F)c(C(=O)N[C@H]3Cc4ccccc4[C@@H]3NC(=O)c3cnccc3N)ccc21,7.89

# Same assay, conditions: read-out: pIC50 (converted)
row,SMILES,IC50 [nM]
1,CN1CCO[C@@H](C(=O)N[C@H]2c3ccccc3C[C@@H]2NC(=O)c2ccc3c(ccn3C)c2)C1,> 3160

# Target: T1, Growth hormone secretagogue receptor type 1
# Experiment: Agonist activity at human GHS receptor assessed as intracellular myo-IP1 secretion after 90 mins by HTRF analysis
# Assay type: functional, cell-based
# Details: read-out: EC50
row,SMILES,pEC50
1,Cc1ccc2[nH]c(C(=O)N[C@H]3Cc4ccccc4[C@@H]3NC(=O)[C@@H]3CNCCOC3)cc2c1,6.86
2,Cc1ccc2[nH]c(C(=O)N[C@H]3Cc4ccccc4[C@@H]3C(=O)N[C@H]3CCCN(C)C3)cc2c1,10.00
3,Cn1ccc2cc(C(=O)N[C@H]3Cc4ccccc4[C@@H]3NC(=O)c3cnccc3N)cc(F)c21,8.15
4,Cc1ccc2[nH]c(C(=O)N[C@H]3Cc4ccccc4[C@@H]3NC(=O)[C@H]3COCCN(C)C3)cc2c1,7.68
5,Cn1ccc2cc(C(=O)N[C@H]3Cc4ccccc4[C@@H]3NC(=O)[C@@H]3CNCCO3)ccc21,7.28
6,Cn1ccc2cc(C(=O)N[C@H]3Cc4ccccc4[C@@H]3NC(=O)c3cnccc3N)c(F)cc21,6.87
7,Cc1ccc2[nH]c(C(=O)N[C@H]3Cc4ccccc4[C@@H]3NC(=O)c3cnccc3N)cc2c1,7.85
8,COCCNCCC(=O)N[C@H]1c2ccccc2C[C@@H]1NC(=O)c1cc2ccccc2n1C,6.80
9,CN1CCC[C@@H](C(=O)N[C@H]2c3ccccc3C[C@@H]2NC(=O)c2ccc3c(ccn3C)c2)C1,6.77
10,CN1CCO[C@@H](C(=O)N[C@H]2c3ccccc3C[C@@H]2NC(=O)c2ccc3c(ccn3C)c2)C1,6.56
11,Cc1ccc2[nH]c(C(=O)N[C@H]3Cc4ccccc4[C@@H]3NC(=O)CCN(C)C)cc2c1,7.68
12,CN1CCCCC(C(=O)N[C@H]2c3ccccc3C[C@@H]2NC(=O)c2ccc3c(ccn3C)c2)C1 (stereo in doubt; 28),7.12
13,Cc1ccc2[nH]c(C(=O)N[C@H]3Cc4ccccc4[C@@H]3C(=O)N(C)CCN(C)C)cc2c1,8.30
14,CN1CCC[C@H](C(=O)N[C@H]2c3ccccc3C[C@@H]2NC(=O)c2ccc3c(ccn3C)c2)C1,7.55
15,CN(C)CCC(=O)N[C@H]1c2ccccc2C[C@@H]1NC(=O)c1cc2cc(F)c(F)cc2[nH]1,7.46
16,CC(=O)N1CCO[C@H](C(=O)N[C@H]2c3ccccc3C[C@@H]2NC(=O)c2ccc3c(ccn3C)c2)C1,< 5.11
17,CN1CCO[C@H](C(=O)N[C@H]2c3ccccc3C[C@@H]2NC(=O)c2ccc3c(ccn3C)c2)C1,7.68
18,Cn1ccc2c(F)c(C(=O)N[C@H]3Cc4ccccc4[C@@H]3NC(=O)c3cnccc3N)ccc21,8.52

# Same assay, conditions: read-out: pEC50 (converted)
row,SMILES,EC50 [nM]
1,CC(=O)N1CCO[C@H](C(=O)N[C@H]2c3ccccc3C[C@@H]2NC(=O)c2ccc3c(ccn3C)c2)C1,> 10000
2,Cn1ccc2c(F)c(C(=O)N[C@H]3Cc4ccccc4[C@@H]3NC(=O)c3cnccc3N)ccc21,10

# Test system: not listed separately
# Experiment: 1-octanol/aqueous buffer distribution coefficient, log D of compound at pH 7.4
# Assay type: physicochemical
# Details: 1-octanol/aqueous buffer, read-out: logD
row,SMILES,logD
1,Cc1ccc2[nH]c(C(=O)N[C@H]3Cc4ccccc4[C@@H]3NC(=O)[C@@H]3CNCCOC3)cc2c1,2.6
2,Cc1ccc2[nH]c(C(=O)N[C@H]3Cc4ccccc4[C@@H]3C(=O)N[C@H]3CCCN(C)C3)cc2c1,3
3,Cn1ccc2cc(C(=O)N[C@H]3Cc4ccccc4[C@@H]3NC(=O)c3cnccc3N)cc(F)c21,4
4,Cc1ccc2[nH]c(C(=O)N[C@H]3Cc4ccccc4[C@@H]3NC(=O)[C@H]3COCCN(C)C3)cc2c1,3.7
5,Cn1ccc2cc(C(=O)N[C@H]3Cc4ccccc4[C@@H]3NC(=O)[C@@H]3CNCCO3)ccc21,1.8
6,Cn1ccc2cc(C(=O)N[C@H]3Cc4ccccc4[C@@H]3NC(=O)c3cnccc3N)c(F)cc21,3.1
7,Cc1ccc2[nH]c(C(=O)N[C@H]3Cc4ccccc4[C@@H]3NC(=O)c3cnccc3N)cc2c1,3
8,CN1CCC[C@@H](C(=O)N[C@H]2c3ccccc3C[C@@H]2NC(=O)c2ccc3c(ccn3C)c2)C1,1.9
9,CN1CCO[C@@H](C(=O)N[C@H]2c3ccccc3C[C@@H]2NC(=O)c2ccc3c(ccn3C)c2)C1,2.4
10,Cc1ccc2[nH]c(C(=O)N[C@H]3Cc4ccccc4[C@H]3C(=O)NCCN(C)C)cc2c1,2.3
11,Cc1ccc2[nH]c(C(=O)N[C@H]3Cc4ccccc4[C@@H]3C(=O)N(C)CCN(C)C)cc2c1,2.5
12,CN1CCC[C@H](C(=O)N[C@H]2c3ccccc3C[C@@H]2NC(=O)c2ccc3c(ccn3C)c2)C1,2.1
13,CC(=O)N1CCO[C@H](C(=O)N[C@H]2c3ccccc3C[C@@H]2NC(=O)c2ccc3c(ccn3C)c2)C1,2.2
14,CN1CCO[C@H](C(=O)N[C@H]2c3ccccc3C[C@@H]2NC(=O)c2ccc3c(ccn3C)c2)C1,2.6
15,Cn1ccc2c(F)c(C(=O)N[C@H]3Cc4ccccc4[C@@H]3NC(=O)c3cnccc3N)ccc21,2.9

# Same assay, conditions: octanol/water
row,SMILES,logD
1,CN1CCCCC(C(=O)N[C@H]2c3ccccc3C[C@@H]2NC(=O)c2ccc3c(ccn3C)c2)C1 (stereo in doubt; 28),1.6

# Target: Voltage-gated inwardly rectifying potassium channel KCNH2 (Homo sapiens, UniProt Q12809)
# Experiment: Inhibition of human ERG expressed in CHO cells
# Assay type: cell-based
# Details: not given
# How it was run: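 hERG currents recorded from CHO cells expressing hERG.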
# Sequence of Voltage-gated inwardly rectifying potassium channel KCNH2 (Q12809 whole entry): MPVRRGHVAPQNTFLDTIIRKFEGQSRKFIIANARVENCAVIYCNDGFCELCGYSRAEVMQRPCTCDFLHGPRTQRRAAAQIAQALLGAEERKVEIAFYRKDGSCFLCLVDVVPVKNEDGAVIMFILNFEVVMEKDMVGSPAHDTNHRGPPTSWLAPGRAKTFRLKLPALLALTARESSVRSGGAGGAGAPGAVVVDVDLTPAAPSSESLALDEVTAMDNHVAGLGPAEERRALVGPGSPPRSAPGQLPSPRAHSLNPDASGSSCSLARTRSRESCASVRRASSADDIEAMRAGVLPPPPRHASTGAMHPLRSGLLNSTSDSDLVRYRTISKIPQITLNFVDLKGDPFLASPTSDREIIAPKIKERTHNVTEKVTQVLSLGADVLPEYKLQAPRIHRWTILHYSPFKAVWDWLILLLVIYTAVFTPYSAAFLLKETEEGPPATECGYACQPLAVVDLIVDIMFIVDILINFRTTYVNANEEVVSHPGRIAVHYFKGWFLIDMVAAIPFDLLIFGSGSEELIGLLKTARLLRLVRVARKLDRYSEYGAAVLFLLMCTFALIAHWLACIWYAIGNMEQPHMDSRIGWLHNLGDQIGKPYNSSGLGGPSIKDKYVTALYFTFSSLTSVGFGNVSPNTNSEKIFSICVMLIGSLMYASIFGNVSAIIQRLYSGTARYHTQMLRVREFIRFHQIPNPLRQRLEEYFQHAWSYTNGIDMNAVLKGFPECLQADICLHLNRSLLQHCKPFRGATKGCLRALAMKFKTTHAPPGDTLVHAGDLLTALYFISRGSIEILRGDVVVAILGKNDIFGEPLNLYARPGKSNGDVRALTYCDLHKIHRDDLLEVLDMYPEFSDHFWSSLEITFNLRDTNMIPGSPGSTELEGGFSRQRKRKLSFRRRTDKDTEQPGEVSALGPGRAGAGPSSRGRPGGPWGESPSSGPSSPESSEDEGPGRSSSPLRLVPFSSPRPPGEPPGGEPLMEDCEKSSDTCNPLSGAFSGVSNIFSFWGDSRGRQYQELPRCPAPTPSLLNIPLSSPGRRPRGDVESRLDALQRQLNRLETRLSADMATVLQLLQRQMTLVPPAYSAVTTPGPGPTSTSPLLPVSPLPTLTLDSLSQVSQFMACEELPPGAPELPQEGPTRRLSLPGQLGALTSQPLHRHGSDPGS
row,SMILES,pIC50
1,COCCNCCC(=O)N[C@H]1c2ccccc2C[C@@H]1NC(=O)c1cc2ccccc2n1C,5.80
2,Cc1ccc2[nH]c(C(=O)N[C@H]3Cc4ccccc4[C@@H]3NC(=O)CCN(C)C)cc2c1,5.10
3,CN(C)CCC(=O)N[C@H]1c2ccccc2C[C@@H]1NC(=O)c1cc2cc(F)c(F)cc2[nH]1,5.40

# Target: hERG (KCNH2) (Homo sapiens, UniProt Q12809)
# Experiment: Inhibition of human ERG expressed in CHO cells at 11 uM relative to control
# Assay type: cell-based
# Details: CHO cells that express hERG
# Sequence of hERG (KCNH2) (Q12809 whole entry): as above
row,SMILES,inhibition at 11 µM [%]
1,Cc1ccc2[nH]c(C(=O)N[C@H]3Cc4ccccc4[C@@H]3C(=O)N[C@H]3CCCN(C)C3)cc2c1,30
2,Cc1ccc2[nH]c(C(=O)N[C@H]3Cc4ccccc4[C@H]3C(=O)NCCN(C)C)cc2c1,42
3,Cc1ccc2[nH]c(C(=O)N[C@H]3Cc4ccccc4[C@@H]3C(=O)N(C)CCN(C)C)cc2c1,50

# Test system: not listed separately
# Experiment: Intrinsic clearance in human liver microsomes
# Assay type: ADME, microsome
# Details: read-out: CLH
row,SMILES,microsomal CLint [µL/min/mg]
1,Cc1ccc2[nH]c(C(=O)N[C@H]3Cc4ccccc4[C@@H]3C(=O)N[C@H]3CCCN(C)C3)cc2c1,132
2,Cc1ccc2[nH]c(C(=O)N[C@H]3Cc4ccccc4[C@@H]3C(=O)N(C)CCN(C)C)cc2c1,26

# Test system: not listed separately
# Experiment: Stability in human liver microsomes assessed as formation of iminium ions by LC-MS/MS method
# Assay type: ADME, microsome
# Details: not given
row,SMILES,Stability
1,CN1CCO[C@H](C(=O)N[C@H]2c3ccccc3C[C@@H]2NC(=O)c2ccc3c(ccn3C)c2)C1,Unstable

# Test system: not listed separately
# Experiment: Stability in human liver microsomes assessed as formation of aldehyde adducts by LC-MS/MS method
# Assay type: ADME, microsome
# Details: not given
row,SMILES,Stability
1,CN1CCO[C@H](C(=O)N[C@H]2c3ccccc3C[C@@H]2NC(=O)c2ccc3c(ccn3C)c2)C1,Unstable

# Test system: Hepatocyte
# Experiment: Stability in rat hepatocytes assessed as formation of iminium ions by LC-MS/MS method
# Assay type: ADME, cell-based
# Details: not given
row,SMILES,Stability
1,CN1CCO[C@H](C(=O)N[C@H]2c3ccccc3C[C@@H]2NC(=O)c2ccc3c(ccn3C)c2)C1,Unstable

# Test system: Hepatocyte
# Experiment: Stability in rat hepatocytes assessed as formation of aldehyde adducts by LC-MS/MS method
# Assay type: ADME, cell-based
# Details: not given
row,SMILES,Stability
1,CN1CCO[C@H](C(=O)N[C@H]2c3ccccc3C[C@@H]2NC(=O)c2ccc3c(ccn3C)c2)C1,Unstable

# Test system: not listed separately
# Experiment: Drug metabolism in rat hepatocytes assessed as 1-Methyl-N-((1S,2S)-1-((S)-morpholine-2-carboxamido)-2,3-dihydro-1H-inden-2-yl)-1H-indole-5-carboxamide formation by LC-MS/MS method
# Assay type: ADME, cell-based, Hepatocyte
# Details: not given
row,SMILES,Drug metabolism
1,CN1CCO[C@H](C(=O)N[C@H]2c3ccccc3C[C@@H]2NC(=O)c2ccc3c(ccn3C)c2)C1,Metabolite_Detected

# Test system: not listed separately
# Experiment: Drug metabolism in human liver microsomes assessed as 1-Methyl-N-((1S,2S)-1-((S)-morpholine-2-carboxamido)-2,3-dihydro-1H-inden-2-yl)-1H-indole-5-carboxamide formation by LC-MS/MS method
# Assay type: ADME, microsome
# Details: not given
row,SMILES,Drug metabolism
1,CN1CCO[C@H](C(=O)N[C@H]2c3ccccc3C[C@@H]2NC(=O)c2ccc3c(ccn3C)c2)C1,Metabolite_Detected

# Test system: not listed separately
# Experiment: Drug level in rat hepatocytes treated with 1-Methyl-N-[(1S,2S)-1-{[(2S)-4-methylmorpholine-2-carbonyl]-amino}-2,3-dihydro-1H-inden-2-yl]-1H-indole-5-carboxamide by LC-MS/MS method
# Assay type: ADME, cell-based, Hepatocyte
# Details: not given
row,SMILES,Drug metabolism
1,Cn1ccc2cc(C(=O)N[C@H]3Cc4ccccc4[C@@H]3NC(=O)[C@@H]3CNCCO3)ccc21,Metabolite_Detected

# Test system: not listed separately
# Experiment: Drug level in human liver microsomes treated with 1-Methyl-N-[(1S,2S)-1-{[(2S)-4-methylmorpholine-2-carbonyl]-amino}-2,3-dihydro-1H-inden-2-yl]-1H-indole-5-carboxamide by LC-MS/MS method
# Assay type: ADME, microsome
# Details: not given
row,SMILES,Drug metabolism
1,Cn1ccc2cc(C(=O)N[C@H]3Cc4ccccc4[C@@H]3NC(=O)[C@@H]3CNCCO3)ccc21,Metabolite_Detected

# From ChEMBL document CHEMBL4130628, “Identification and Pharmacological Profile of an Indane Based Series of Ghrelin Receptor Full Agonists” (J Med Chem, 2018)
